Tests used:
[1] = system: Rattus norvegicus; test: Toxicity in Sprague-Dawley rat assessed as increase in body weight at 200 mg/kg, po after 7 days relative to control; type: organism-based; design: dose 200 mg/kg, route oral; settings: in vivo, 168 h
[2] = Antitumor activity against Sprague-Dawley rat mammary tumor cells assessed as increase in apoptotic index at 200 mg/kg, po after 7 days by TUNEL assay relative to control; type: functional
Outline: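 Female Sprague Dawley rats with N-methyl-nitrosourea-induced mammary cancers (about 200 mm²) were given the retinoid in Teklad diet for 7 days. BrdU was injected 2 h before CO₂ euthanasia. Cancers were excised and fixed in 10% formalin. Each index is the ratio of treated to vehicle-fed animals.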

[3] = system: Rattus norvegicus; test: Toxicity in 50 days old Sprague-Dawley rat assessed as increase in serum triglyceride level at 200 mg/kg, po administered with diet after 7 days relative to control; type: organism-based; design: dose 200 mg/kg, route oral; settings: in vivo, 168 h
[4] = system: Rattus norvegicus; test: Toxicity in 216 days old Sprague-Dawley rat assessed as increase in serum triglyceride level at 200 mg/kg, po administered with diet after 7 days relative to control; type: organism-based; design: dose 200 mg/kg, route oral; settings: in vivo, 168 h
[5] = system: Rattus norvegicus; test: Toxicity in Sprague-Dawley rat assessed as liver weight measured per 100 g of body weight at 200 mg/kg, po after 7 days (reference value: 3.3 g); type: organism-based; design: dose 200 mg/kg, route oral; settings: in vivo, 168 h

Compound CC(=C/C=C/C(C)=C/C(=O)O)/C=C1\CCC(C)c2ccccc21 (racemic) has an Activity [1] of 3%, an Activity [2] of 300% and an Activity [3] of 566%. It also gave an Activity [4] of 370%.
CC(=C/C=C/C(C)=C/C(=O)O)/C=C1\CCCc2ccccc21 [UAB-30] gave an Activity [1] of 3% and an Activity [2] of 33%.
With CC(=C/C=C/C(C)=C/C(=O)O)/C=C1\CC[C@@H](C)c2ccccc21 the Activity [1] was 3%, the Activity [2] was 150% and the Activity [5] was 4.2 g.
In the case of C=C(c1ccc(C(=O)O)cc1)c1cc2c(cc1C)C(C)(C)CCC2(C)C [BEXAROTENE], the Activity [1] is reported as 3%.
For CC1=C(/C=C/C(C)=C\C=C\C(C)=C\C(=O)O)C(C)(C)CCC1 [ALITRETINOIN], the Activity [1] was 3%.
For CC(=C/C=C/C(C)=C/C(=O)O)/C=C1\CC[C@H](C)c2ccccc21, the Activity [1] was 3%, the Activity [2] was 300% and the Activity [5] was 3.8 g. For the same compound, the Activity [4] was 175%.
